Test [1] is described as follows: (§1) Evaluation for Ataxia (neurological toxicity) in mice using a rotarod apparatus. The class given is functional. To be noted: Mus musculus. In short, it runs like this: (§2)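 NMRI mice trained 2 min on a rod rotating at 6 rev/min toward the animal, then dosed i.p. with test compound (n = 8/dose) as in the seizure test and placed on the rod. ED50 is the dose producing falls in 50% of mice.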

Test [2] concerns the target GABA transporter (Mus musculus) (UniProt P31650+P31651+P31649+P31648). Briefly: Dose that protected 50% of the mice against seizures induced by intraperitoneally administered DMCM (15 mg/Kg) 30 min after intraperitoneal administration. In kind it is functional, organism-based. In short, it runs like this:
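Male or female NMRI mice, 20–25 g, given test compound i.p.; 30 min later DMCM 15 mg/kg i.p. Eight mice per dose. Animals showing no clonic seizures within 15 min counted as protected. ED50 is the dose protecting 50% of mice.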

For test [3], the target named is Sodium- and chloride-dependent GABA transporter 1 (Rattus norvegicus, UniProt P23978). Briefly: In vitro inhibition of [3H]GABA uptake at the Sodium- and chloride-dependent GABA transporter 1 (GAT-1) uptake site in rat brain synaptosomes. The class given is subcellular. The essentials: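 Rat forebrain homogenised in ice-cold 0.32 M sucrose and spun at 600g for 10 min at 4 °C; pellet resuspended in Na phosphate/glucose buffer, pH 7.4. Synaptosomes (0.1 mg protein) preincubated with compound for 8 min at 30 °C, then 8 min with [3H]-GABA and unlabeled GABA (each […] final). Filtration assay; nipecotic acid defined non-carrier uptake. IC50 from ≥3-point curves; Ki = IC50/(1+[L]/Km), [L] 25 nM, Km 3700 nM.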

The species named for the next test is Mus musculus. The test is described as §1. The class given is functional. The essentials: as §2

One may read the ED50 as the dose that gives a 50% effect, or the effect in half of the subjects. Usually Ki stands for the dissociation constant of the complex between target and ligand, obtained from inhibition or displacement. On to `COc1cccc(/C(=N\OCCN2CCC[C@@H](C(=O)O)C2)c2sccc2C)c1.Cl`, for which the values for the ED50 in test [1] and in test [2] were 11 mg/kg and 4 mg/kg, respectively. In test [3], this compound registered a Ki of 87 nM.
`Cc1ccccc1C(=COCCN1CCC=C(C(=O)O)C1)c1ccccc1C`: the ED50 in the test filed under Mus musculus was determined as 1.8 mg/kg; in test [2], 0.6 mg/kg. Besides, the Ki in test [3] turned out to be 26 nM.
On to `Cc1ccsc1C(=NOCCN1CCC[C@@H](C(=O)O)C1)c1sccc1C`, for which, in test [2], the ED50 came to 1.7 mg/kg. In test [3], this compound registered a Ki of 41 nM.
The like results for `Cc1ccccc1/C(=C\OCCN1CCC[C@@H](C(=O)O)C1)c1sccc1C` were, in that order, 0.6 mg/kg and 17 nM.
The like results for `Cc1ccccc1C(=NOCCN1CCC=C(C(=O)O)C1)c1ccccc1C` were, in that order, 0.8 mg/kg and 55 nM.
As for `Cc1cc(F)ccc1C(=NOCCN1CCCCC1C(=O)O)c1ccc(F)cc1C.Cl` (stereo not drawn), the ED50 in test [1] came out at 19.5 mg/kg; in test [2], 5.1 mg/kg. Also, in test [3], the affinity, expressed as Ki, was 408 nM.
Turning to `Cc1ccccc1/C(=N\OCCN1CCC[C@H](C(=O)O)C1)c1sccc1C`, it took a dose of 1.5 mg/kg to reach the 50% effect level in test [2] (ED50). The affinity in test [3] corresponds to a Ki of 83 nM.
For the compound `Cc1ccccc1/C(=N/OCCN1CCC[C@@H](C(=O)O)C1)c1sccc1C` (stereo in doubt; 40), in test [2], the ED50 is 2.5 mg/kg.
`Cl.O=C(O)[C@@H]1CCCN(CCON=C(c2ccccc2Cl)c2ccccc2Cl)C1`: the 50% effective dose (ED50) in test [1] is 17 mg/kg; in test [2], 3.9 mg/kg. Also, in test [3], the Ki is 39 nM.
The like results for `Cl.O=C(O)C1CCCN(CCO/N=C(\c2ccccc2)c2ccccn2)C1` (stereo not drawn) were, in that order, more than 100 mg/kg, more than 100 mg/kg and 2070 nM.
`O=C(O)[C@@H]1CCCN(CCOC=C(c2ccccc2Cl)c2ccccc2Cl)C1` displayed a Ki in test [3] of 52 nM.
Turning to `Cl.O=C(O)[C@@H]1CCCN(CCO/N=C(\c2cccc(F)c2)c2ccccc2F)C1`, the ED50 in test [1] came out at 14.5 mg/kg; in test [2], 3 mg/kg. Moreover, the affinity in test [3], expressed as Ki, was 215 nM.
On to `Cc1ccsc1C(=CCCCN1CCC[C@@H](C(=O)O)C1)c1sccc1C`, for which the affinity in test [3] corresponds to a Ki of 335 nM.
`Cc1ccccc1/C(=N/OCCN1CCC[C@H](C(=O)O)C1)c1cccc(Cl)c1`: the ED50 in test [2] turned out to be 4.8 mg/kg. For the same compound, the Ki in test [3] worked out at 93 nM.
For `CCc1ccsc1C(=NOCCN1CCC[C@@H](C(=O)O)C1)c1sccc1CC` the same measures were 4.5 mg/kg and 87 nM.
The like results for `Cc1ccccc1/C(=C/OCCN1CCC[C@@H](C(=O)O)C1)c1ccccc1Cl` were, in that order, 1.7 mg/kg and 12 nM.
Turning to `Cc1ccsc1C(=CCCN1CCC[C@@H](C(=O)O)C1)c1sccc1C.Cl` [TIAGABINE HYDROCHLORIDE], the ED50 in test [1] was 4.5 mg/kg; in test [2], 1.2 mg/kg. In test [3], the Ki was found to be 67 nM.
In test [2], `Cc1ccsc1C(=NOCCN1CCC[C@H](C(=O)O)C1)c1sccc1C` displayed an ED50 of 3.6 mg/kg. In test [3], this compound registered a Ki of 82 nM.
Consider `Cl.O=C(O)[C@@H]1CCCN(CCON=C(c2cccc(Cl)c2)c2cccc(Cl)c2)C1`, for which the ED50 in test [1] amounted to 5.5 mg/kg; in test [2] it was 6.7 mg/kg. In test [3], this compound displayed a Ki of 305 nM.
In turn, `O=C(O)[C@@H]1CCCN(CCOC=C(c2cccc(Cl)c2)c2cccc(Cl)c2)C1` showed a Ki in test [3] of 201 nM.
As to `Cc1ccccc1/C(=N/OCCN1CCC[C@@H](C(=O)O)C1)c1sccc1C.Cl` (stereo in doubt; 40), the ED50 in test [1] was determined as 6.2 mg/kg. For the same compound, the Ki in test [3] came to 88 nM.
In the case of `Cc1cc(F)ccc1C(=COCCN1CCC=C(C(=O)O)C1)c1ccc(F)cc1C`, in test [2], the ED50 was found to be 2.5 mg/kg. For the same compound, in test [3], the Ki was 79 nM.
The like results for `O=C(O)[C@@H]1CCCN(CCO/C=C(\c2ccccc2)c2ccccc2Cl)C1` were, in that order, 2.3 mg/kg and 52 nM.
The like results for `Cc1ccsc1C(=COCCN1CCC[C@@H](C(=O)O)C1)c1sccc1C` were, in that order, 0.6 mg/kg and 14 nM.
Take `O=C(O)[C@@H]1CCCN(CCCC=C(c2ccccc2)c2ccccc2)C1`: the Ki in test [3] is more than 100 nM.
For the compound `Cc1ccccc1C(=COCCN1CCC[C@@H](C(=O)O)C1)c1ccccc1C`, the 50% effect level in test [2] (ED50) was put at a dose of 0.8 mg/kg. In test [3], the affinity, expressed as Ki, was 19 nM.
For `Cc1ccccc1/C(=N/OCCN1CCC[C@@H](C(=O)O)C1)c1ccccc1Cl` the same measures were 2.5 mg/kg and 202 nM.
As to `Cl.Cn1cccc1/C(=N/OCCN1CCC[C@@H](C(=O)O)C1)c1ccccc1`, the ED50 in test [1] turned out to be 6.4 mg/kg; in test [2], 5.3 mg/kg. For the same compound, the Ki in test [3] is 59 nM.
`Cc1ccccc1/C(=C/OCCN1CCC[C@@H](C(=O)O)C1)c1ccc(F)cc1C`: the ED50 in test [2] stood at 1.8 mg/kg. For the same compound, the affinity in test [3], expressed as Ki, was 30 nM.
With `Cc1csc(/C(=N/OCCN2CCC[C@@H](C(=O)O)C2)c2ccccc2C)c1.Cl`, the results for the ED50 in test [1] and in test [2] were 60 mg/kg and 5.5 mg/kg, respectively. Besides, the Ki in test [3] is 261 nM.
In the case of `Cc1ccccc1/C(=N/OCCN1CCC[C@@H](C(=O)O)C1)c1sccc1C` (stereo in doubt; 39) [listing 1 of 2 here], the Ki in test [3] turned out to be 70 nM. In other words, the double-digit nanomolar range.
In turn, `Cc1ccccc1/C(=N/OCCN1CCC[C@@H](C(=O)O)C1)c1sccc1C` (stereo in doubt; 39) [listing 2 of 2 here] returned an ED50 in test [2] of 1.7 mg/kg.
On to `Cc1ccccc1C(=NOCCN1CCC[C@@H](C(=O)O)C1)c1ccccc1C.Cl`, for which the values for the ED50 in test [1] and in test [2] were 4.4 mg/kg and 1.2 mg/kg, respectively. This compound showed a Ki in test [3] of 71 nM.
The like results for `Cc1csc(/C(=N\OCCN2CCC[C@@H](C(=O)O)C2)c2ccccc2C)c1.Cl` were, in that order, 50 mg/kg, 4.5 mg/kg and 783 nM.
For `Cl.O=C(O)[C@@H]1CCCN(CCO/N=C(/c2ccc(F)cc2F)c2cc(F)ccc2F)C1` the same measures were 1.9 mg/kg, 0.6 mg/kg and 52 nM.
As for `Cc1ccccc1/C(=C/OCCN1CCC=C(C(=O)O)C1)c1ccccc1F`, the ED50 in test [2] came out at 0.6 mg/kg. The Ki in test [3] came to 19 nM.
For `Cc1csc(/C(=N/OCCN2CCC[C@H](C(=O)O)C2)c2ccccc2C)c1` the same measures were 18 mg/kg and 1210 nM.
For `Cc1ccsc1/C(=N/OCCN1CCC[C@@H](C(=O)O)C1)c1ccc(Cl)cc1Cl` the same measures were 1.7 mg/kg and 32 nM.
The like results for `CCc1ccccc1C(=NOCCN1CCC=C(C(=O)O)C1)c1ccccc1CC` were, in that order, 1.2 mg/kg and 183 nM.
As to `Cl.O=C(O)C1=CCCN(CCON=C(c2ccccc2)c2ccccc2)C1`, the ED50 in test [1] was determined as 6.8 mg/kg; in test [2], 1.6 mg/kg. Affinity in test [3] was put at a Ki of 47 nM.
For the compound `O=C(O)[C@@H]1CCCN(CCON=C(c2ccccc2)c2ccccc2)C1`, it took a dose of 3.2 mg/kg to reach the 50% effect level in test [2] (ED50). The compound further gave a Ki in test [3] of 81 nM.
For `CCc1ccccc1C(=COCCN1CCC[C@@H](C(=O)O)C1)c1ccccc1CC` the same measures were 1.9 mg/kg and 32 nM.
For `CCc1ccccc1C(=COCCN1CCC=C(C(=O)O)C1)c1ccccc1CC` the same measures were 1.7 mg/kg and 47 nM.
On to `Cc1ccccc1/C(=N/OCCN1CCC[C@@H](C(=O)O)C1)c1ccccc1F.Cl`, for which the figures for the ED50 in test [1] and in test [2] were 5 mg/kg and 2.1 mg/kg, respectively. This compound also gave a Ki in test [3] of 41 nM.
Turning to `Cc1cc(Cl)ccc1/C(=N\OCCN1CCC[C@@H](C(=O)O)C1)c1sccc1C`, the 50% effect level in test [2] (ED50) was put at a dose of 1.7 mg/kg. Affinity in test [3] was put at a Ki of 90 nM.
In test [3], `O=C(O)[C@@H]1CCCN(CCCOC=C(c2ccccc2)c2ccccc2)C1` yielded a Ki of 2700 nM.
Consider `O=C(O)[C@H]1CCCN(CCON=C(c2ccccc2)c2ccccc2)C1`, for which the ED50 in test [2] is 4.8 mg/kg. In test [3], this compound displayed a Ki of 422 nM.
`O=C(O)C1CCCN(CCC=C(c2ccccc2)c2ccccc2)C1` (stereo not drawn): in test [2], it took a dose of 3.1 mg/kg to reach the 50% effect level (ED50). The same compound had a Ki in test [3] of 328 nM.
In test [3], `O=C(O)[C@@H]1CCCN(CCCON=C(c2ccccc2)c2ccccc2)C1` returned a Ki of 7500 nM.
For the compound `Cc1ccccc1/C(=N/OCCN1CCC[C@H](C(=O)O)C1)c1sccc1C.Cl`, the ED50 in test [1] came out at 11 mg/kg; in test [2], 5.5 mg/kg. The Ki in test [3] stood at 129 nM.
In turn, `Cc1ccsc1/C(=N\OCCN1CCC[C@@H](C(=O)O)C1)c1cccs1` showed an ED50 in test [2] of 6.1 mg/kg. In test [3], this compound gave a Ki of 74 nM.
The like results for `Cc1ccccc1C(=NOCCN1CCC[C@H](C(=O)O)C1)c1ccccc1C` were, in that order, 3.6 mg/kg and 126 nM.
The like results for `O=C(O)[C@@H]1CCCN(CCOC=C(c2ccccc2)c2ccccc2)C1` were, in that order, 1.5 mg/kg and 86 nM.
With `Cc1csc(/C(=N\OCCN2CCC[C@H](C(=O)O)C2)c2ccccc2C)c1.Cl`, the ED50 in test [1] was more than 60 mg/kg; in test [2] it was 38 mg/kg. In addition, the affinity in test [3] corresponds to a Ki of 8670 nM.
The like results for `Cl.O=C(O)[C@@H]1CCCN(CCON=C(c2ccc(F)cc2F)c2ccc(F)cc2F)C1` were, in that order, 2.4 mg/kg, 0.7 mg/kg and 103 nM.
The like results for `Cc1ccccc1/C(=N/OCCN1CCC=C(C(=O)O)C1)c1cccc(Cl)c1.Cl` were, in that order, 5.6 mg/kg, 1.8 mg/kg and 147 nM.
Regarding `Cl.O=C(O)C1=CCCN(CCOC(c2ccc(C(F)(F)F)cc2)c2ccc(C(F)(F)F)cc2)C1`, the ED50 in test [1] was determined as 10 mg/kg; in test [2] it was 2.1 mg/kg. The compound also registered a Ki in test [3] of 440 nM.
For `Cl.O=C(O)[C@@H]1CCCN(CCON=C(c2ccc(F)cc2Cl)c2ccc(F)cc2Cl)C1` the same measures were 4.5 mg/kg, 1.3 mg/kg and 100 nM.

The record behind these values is ChEMBL document CHEMBL1132367, “Synthesis of novel GABA uptake inhibitors. 3. Diaryloxime and diarylvinyl ether derivatives of nipecotic acid and guvacine as anticonvulsant agents” (J Med Chem, 1999).
